Activity calls are given as the source filed them. The rule behind the calls is not given here.
Columns and labels:
Geotrichum candidum = test: Fungicidal activity against Galactomyces geotrichum CCM 245 assessed as inhibition of radial mycelial growth at 100 ug/mL after 4 days; type: functional; settings: CCM 245, 96 h, read-out: GI
Outline: (§1)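 Compounds in acetone incorporated into PDA at 100 µg/mL. Acetone-only plates were the negative control, and benomyl at 2.5 µg/mL was the positive control. Plates were inoculated with spores from 7-day-old PDA cultures and incubated at 28 °C for 4 days (6 days for R. necatrix and V. dahliae). Radial mycelial growth was measured and % inhibition calculated against the control. Triplicate determinations, mean ± SD, ANOVA/LSD.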

[1] = test system: Fusarium oxysporum f. sp. gladioli; test: Fungicidal activity against Fusarium oxysporum f. sp. gladioli CCM 233 assessed as inhibition of radial mycelial growth at 100 ug/mL after 4 days; type: functional; settings: CCM 233, 96 h, read-out: GI; outline: as §1
[2] = test system: Fusarium oxysporum f. sp. niveum; test: Fungicidal activity against Fusarium oxysporum f. sp. niveum CCM 259 assessed as inhibition of radial mycelial growth at 100 ug/mL after 4 days; type: functional; settings: CCM 259, 96 h, read-out: GI; outline: as §1
Verticillium dahliae = test: Fungicidal activity against Verticillium dahliae CCM 269 assessed as inhibition of radial mycelial growth at 100 ug/mL after 6 days; type: functional; settings: CCM 269, 144 h, read-out: GI; outline: as §1
Fusarium culmorum = test: Fungicidal activity against Fusarium culmorum CCM 172 assessed as inhibition of radial mycelial growth at 100 ug/mL after 4 days; type: functional; settings: CCM 172, 96 h, read-out: GI; outline: as §1
Aspergillus parasiticus = test: Fungicidal activity against Aspergillus parasiticus CECT 2681 assessed as inhibition of radial mycelial growth at 100 ug/mL after 4 days; type: functional; settings: CECT 2681, 96 h, read-out: GI; outline: as §1
Alternaria alternata = test: Fungicidal activity against Alternaria tenuis CECT 2662 assessed as inhibition of radial mycelial growth at 100 ug/mL after 4 days; type: functional; settings: CECT 2662, 96 h, read-out: GI; outline: as §1
Oncopeltus fasciatus [3] = test: Insecticidal activity against Oncopeltus fasciatus third-instar nymphs reared on diet based on sunflower seeds assessed as insect mortality at 5 to 10 ug/cm2 relative to untreated control; type: functional, organism-based
[4] = test system: Colletotrichum gloeosporioides; test: Fungicidal activity against Colletotrichum gloeosporioides CECT 2859 assessed as inhibition of radial mycelial growth at 100 ug/mL after 4 days; type: functional; settings: CECT 2859, 96 h, read-out: GI; outline: as §1
Trichothecium roseum = test: Fungicidal activity against Trichothecium roseum CECT 2410 assessed as inhibition of radial mycelial growth at 100 ug/mL after 4 days; type: functional; settings: CECT 2410, 96 h, read-out: GI; outline: as §1
Penicillium italicum = test: Fungicidal activity against Penicillium italicum CECT 2294 assessed as inhibition of radial mycelial growth at 100 ug/mL after 4 days; type: functional; settings: CECT 2294, 96 h, read-out: GI; outline: as §1
Trichoderma viride = test: Fungicidal activity against Hypocrea rufa CECT 2423 assessed as inhibition of radial mycelial growth at 100 ug/mL after 4 days; type: functional; settings: CECT 2423, 96 h, read-out: GI; outline: as §1
Colletotrichum coccodes = test: Fungicidal activity against Colletotrichum coccodes CCM 327 assessed as inhibition of radial mycelial growth at 100 ug/mL after 4 days; type: functional; settings: CCM 327, 96 h, read-out: GI; outline: as §1
Oncopeltus fasciatus [5] = test: Insecticidal activity against Oncopeltus fasciatus third-instar nymphs reared on diet based on sunflower seeds assessed as insect mortality at 7.5 ug/cm2 relative to untreated control; type: functional
Oncopeltus fasciatus [6] = test: Insecticidal activity against Oncopeltus fasciatus third-instar nymphs reared on diet based on sunflower seeds assessed as insect mortality at 5 ug/cm2 relative to untreated control; type: functional

SMILES | inhibition of growth at 100 µg/mL (Geotrichum candidum) [%] | inhibition of growth at 100 µg/mL [1] [%] | inhibition of growth at 100 µg/mL [2] [%] | inhibition of growth at 100 µg/mL (Verticillium dahliae) [%] | inhibition of growth at 100 µg/mL (Fusarium culmorum) [%] | inhibition of growth at 100 µg/mL (Aspergillus parasiticus) [%] | inhibition of growth at 100 µg/mL (Alternaria alternata) [%] | Activity (Oncopeltus fasciatus [3]) | inhibition of growth at 100 µg/mL [4] [%] | inhibition of growth at 100 µg/mL (Trichothecium roseum) [%] | inhibition of growth at 100 µg/mL (Penicillium italicum) [%] | inhibition of growth at 100 µg/mL (Trichoderma viride) [%] | inhibition of growth at 100 µg/mL (Colletotrichum coccodes) [%] | mortality at 7.5 µg/cm2 (Oncopeltus fasciatus [5]) [%] | mortality at 5 µg/cm2 (Oncopeltus fasciatus [6]) [%]
CCCCCCCC(O)C(C)C(=O)N1CCCC1=O (stereo not drawn) | 0 | 36.5 | 33.3 | 45.9 | 24.3 | 31.5 | 38.1 | inactive | 36.6 | 19.6 | 33.3 | 38 | 69 |  | 
CCCCCCCC(=O)C(C)C(=O)N1CCCC1=O (stereo not drawn) | 24.4 | 26.8 | 21 | 56.2 | 18.1 | 31.7 | 47.5 | inactive | 35.6 | 49.5 | 8.6 | 21.1 | 52 |  | 
CC1=C(C2CC2)OC2CCCN2C1=O (stereo not drawn) | 0 | 24.1 | 26.2 | 65.4 | 38.9 | 11.3 | 23.9 | inactive | 11.8 | 0 | 23.6 | 0 | 37.8 |  | 
CCCCCCCC(=O)N1CC=CC1 | 0 | 38.5 | 30.5 | 39.6 | 24.5 | 19.3 | 51.4 |  | 35.4 | 34.3 | 31.2 | 38 | 76.7 | 100 | 20

From ChEMBL document CHEMBL3045005, “Synthesis and biological evaluation of new analogues of the active fungal metabolites N-(2-methyl-3-oxodecanoyl)-2-pyrroline and N-(2-methyl-3-oxodec-8-enoyl)-2-pyrroline (II)” (2000)
